Experimental data as given in ChEMBL document CHEMBL3351677, “Design and synthesis of azaisoflavone analogs as phytoestrogen mimetics” (Eur J Med Chem, 2014).
Calls of active or inactive are those of the source. No cut-off for these calls is given here.

How the values were obtained:
MCF7 [1] = assay: Growth inhibition in human MCF7 cells at 5 to 100 uM after 4 days by MTT assay; format: functional, cell-based
Summary of the method: (§1)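 MCF-7 cells kept in DMEM with 10% FBS, then held 3 days in phenol red-free DMEM with 5% charcoal-dextran stripped FBS. Seeded at 1.5 × 10³ cells/well for 24 h, then treated with samples for 4 days; 0.1 nM E2 and 100 nM ICI served as controls. MTT (5 mg/mL in PBS) was added for 2 h, formazan dissolved in DMSO and absorbance read. Three independent experiments, mean ± SD, Dunnett test.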

CV-1 = assay: Selectivity ratio of maximum activation of human ERbeta expressed in CV1 cells to maximum activation of human ERalpha expressed in CV1 cells; format: cell-based
Summary of the method: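 CV-1 cells held in phenol red-free DMEM with 5% stripped FBS for 3 days, seeded at 1.5 × 10⁵ cells/well. Next day they were co-transfected for 6 h with 30 ng hERα or hERβ plus 100 ng ERE-luciferase, with a β-galactosidase vector for normalization. Treated 24 h, then luciferase read, β-gal absorbance at 410 nm. Each subtype's activation expressed relative to maximum with 20 nM E2; at least three experiments.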

Homo sapiens = species on record: Homo sapiens; assay: Selectivity ratio of maximum inhibition of recombinant human ERbeta to maximum inhibition of recombinant human ERalpha by competitive binding assay
Summary of the method: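 Competitive binding with [³H]-E2 (1 nM) for ERα and ERβ. Bound and free ligand separated by centrifugation at 12,000 × g for 2 min; supernatant radioactivity counted by liquid scintillation. Bound [³H]-E2 expressed relative to maximum receptor-bound ligand (10⁻⁷ M E2), versus 0.1% DMSO control; at least three separate experiments.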

MCF7 [2] = assay: Growth inhibition in human MCF7 cells at 50 to 100 uM after 4 days by MTT assay; format: functional, cell-based; summary of the method: as §1
MCF7 [3] = assay: Stimulation of growth in human MCF7 cells at 5 to 20 uM after 4 days by MTT assay; format: functional, cell-based; summary of the method: as §1
MCF7 [4] = assay: Growth inhibition in human MCF7 cells at 20 to 100 uM after 4 days by MTT assay; format: functional, cell-based; summary of the method: as §1
MCF7 [5] = assay: Stimulation of growth in human MCF7 cells at 0.1 to 20 uM after 4 days by MTT assay; format: functional, cell-based; summary of the method: as §1

For O=c1c(-c2ccc(O)cc2)cn(Cc2ccccc2)c2cc(O)ccc12, the “growth inhibition (GI)” value (MCF7 [1]) was “Active” and the Selectivity ratio (CV-1) was 1.

With O=c1c(-c2ccc(O)cc2)c[nH]c2cc(O)cc(O)c12 the Selectivity ratio (CV-1) was 2.9, the Selectivity ratio (Homo sapiens) was 12 and the “growth inhibition (GI)” value (MCF7 [2]) was “Active”. For the same compound, the Activity (MCF7 [3]) was “Active”.

Cn1cc(-c2ccc(O)cc2)c(=O)c2c(O)cc(O)cc21 was tested, and the Selectivity ratio (CV-1) was 1.3, the Selectivity ratio (Homo sapiens) was 2.6 and the “growth inhibition (GI)” value (MCF7 [2]) was “Active”. The Activity (MCF7 [3]) was “Active”.

With CC(C)CCn1cc(-c2ccc(O)cc2)c(=O)c2ccc(O)cc21 the “growth inhibition (GI)” value (MCF7 [1]) was “Active” and the Selectivity ratio (CV-1) was 3.4.

In the case of O=c1c(-c2ccc(O)cc2)coc2cc(O)cc(O)c12, the “growth inhibition (GI)” value (MCF7 [4]) is reported as “Active” and the Activity (MCF7 [5]) is reported as “Active”.

With CCCn1cc(-c2ccc(O)cc2)c(=O)c2ccccc21 the Selectivity ratio (CV-1) was 0.5, the “growth inhibition (GI)” value (MCF7 [2]) was “Active” and the Activity (MCF7 [3]) was “Active”.

For CCCn1cc(-c2ccc(O)cc2)c(=O)c2ccc(O)cc21, the Selectivity ratio (CV-1) was 1.6, the “growth inhibition (GI)” value (MCF7 [2]) was “Active” and the Activity (MCF7 [3]) was “Active”.

O=c1c(-c2ccc(O)cc2)c[nH]c2cc(O)ccc12 showed a Selectivity ratio (CV-1) of 1.3.

For CCCn1cc(-c2ccc(O)cc2)c(=O)c2c(O)cc(O)cc21, the “growth inhibition (GI)” value (MCF7 [1]) was “Active”, the Selectivity ratio (CV-1) was 0.3 and the Selectivity ratio (Homo sapiens) was 1.4.

For CCn1cc(-c2ccc(O)cc2)c(=O)c2ccc(O)cc21, the Selectivity ratio (CV-1) was 2.9, the “growth inhibition (GI)” value (MCF7 [2]) was “Active” and the Activity (MCF7 [3]) was “Active”.

In the case of CCn1cc(-c2ccc(O)cc2)c(=O)c2c(O)cc(O)cc21, the Selectivity ratio (CV-1) is reported as 0.8, the Selectivity ratio (Homo sapiens) is reported as 1.6 and the “growth inhibition (GI)” value (MCF7 [2]) is reported as “Active”. For the same compound, the Activity (MCF7 [3]) was “Active”.

Cn1cc(-c2ccc(O)cc2)c(=O)c2ccc(O)cc21 gave a Selectivity ratio (CV-1) of 6.4.
